APJ antagonist – blocks the human apelin receptor APJ | P35414 | CHO-K1 APJ beta-arrestin complementation, luminescence | inhibition, % at 20 µM | actives 0.32% (n = 330,000);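 active = inhibition above about 40% at 20 µM, limit read from the data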;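 also: cells challenged with 10 nM apelin-13 agonist together with compound; plate controls were apelin-13 plus DMSO wells for no effect and DMSO wells lacking apelin-13 for full effect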
CXCR6 block – CXCR6 (human) receptor inhibition; CHO-K1 PathHunter CXCR6 beta-arrestin, luminescence; inhibition, % at 20 µM; actives 0.36% (n = 360,000); in the data active = inhibition above about 34%, passing the limit was not always enough;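 also: antagonist mode with CXCL16 agonist at 10 nM final; 0% = 10 nM CXCL16 with DMSO and 100% = unstimulated wells without agonist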
APJ ag – agonists of human APJ apelin receptor; P35414; actives 0.11% (n = 330,000); AID 2520; CHO-K1 APJ PathHunter beta-arrestin, luminescence; 0% DMSO wells, 100% apelin; activation, % at 20 µM;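 active = activation more than six SD over the plate average, tested at 20 µM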;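 also: 0% = DMSO alone and 100% = apelin-13 at 10 nM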
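Material: CHO-K1 APJ beta-arrestin complementation cell line; Input: cell density 1000 per well; Incubation: compound stimulation 90 min at 25 °C, detection 60 min; Signal: luminescence from split beta-galactosidase complementation, Galacton Star/Emerald II substrate; Controls: DMSO-only wells as negative, 10 nM Apelin-13 as positive control.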
EBI2 antag – blocks human EBI2 receptor beta-arrestin signaling; EBI2 beta-arrestin recruitment, luminescence, 7a,25-OHC stimulated; inhibition, % at 5 µM; actives 0.81% (n = 360,000); P32249; in the data active = inhibition above about 38%;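 also: enzyme fragment complementation signal reports receptor beta-arrestin coupling in cells; 0% = agonist plus DMSO wells and 100% = wells without agonist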
CCR6 antagonist – antagonists of human CCR6 receptor | P51684 | CHO-K1 CCR6 PathHunter beta-arrestin, luminescence, CCL20-stimulated | inhibition, % at 20 µM | actives 0.49% (n = 340,000) | AID 493098;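 active = compounds whose inhibition of the agonist-driven luminescence signal at 20 µM reaches about 50%, limit read from the data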;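 also: cells stimulated with CCL20 at 14 nM final; plate controls were DMSO with CCL20 for no effect and DMSO without agonist for full effect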
Target sequence (P51684 whole entry, looked up): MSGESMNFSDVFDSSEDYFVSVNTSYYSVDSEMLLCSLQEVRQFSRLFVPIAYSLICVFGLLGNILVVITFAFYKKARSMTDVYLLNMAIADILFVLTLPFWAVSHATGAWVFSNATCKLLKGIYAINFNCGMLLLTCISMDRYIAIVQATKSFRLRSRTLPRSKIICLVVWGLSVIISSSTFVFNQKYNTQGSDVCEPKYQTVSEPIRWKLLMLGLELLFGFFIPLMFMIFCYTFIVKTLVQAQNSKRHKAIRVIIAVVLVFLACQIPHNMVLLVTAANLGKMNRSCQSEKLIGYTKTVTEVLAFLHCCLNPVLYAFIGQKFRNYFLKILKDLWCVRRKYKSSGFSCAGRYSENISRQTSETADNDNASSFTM
APJ antag confirm – APJ receptor antagonism confirmation | shares compounds with APJ antagonist | APJ beta-arrestin recruitment, luminescence, antagonist mode | inhibition, % at 20 µM | actives 66% (n = 950); in the data active = inhibition above about 50%
CXCR6 antag conf – CXCR6 antagonism confirmation, single concentration | shares compounds with CXCR6 block | CHO-K1 CXCR6 PathHunter beta-arrestin, luminescence | inhibition, % at 20 µM | actives 65% (n = 700);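 active = mean inhibition over four retests above 40%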;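 also: receptor stimulated with 10 nM CXCL16 agonist; beta-galactosidase fragment complementation upon beta-arrestin recruitment to receptor; plate controls were CXCL16 plus DMSO for no effect and DMSO without CXCL16 for full effect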
Starred values were filed as active, the others as inactive. Sampled rows, rich in hits. Any-hit rate of the full collection: about 1.5%.

How did Cc1c(Nc2cc(Cl)c3nonc3c2[N+](=O)[O-])c(=O)n(-c2ccccc2)n1C do in these assays?
APJ antagonist: 83*; CXCR6 block: 88*; APJ ag: -7; EBI2 antag: 61*; CCR6 antagonist: 91*; APJ antag confirm: 115*; CXCR6 antag conf: 105*

What do the screens show for `N#Cc1c(NC(=O)c2ccc(-c3ccccc3[N+](=O)[O-])o2)sc2c1CCCC2`?
APJ antagonist: 22; CXCR6 block: 31; APJ ag: -1; EBI2 antag: 14; CCR6 antagonist: 37

How did c1ccc(-c2nnc3oc(-c4cccs4)nn23)cc1 do in these assays?
CXCR6 block: 4; EBI2 antag: 4

How did C1=C(CCNCC2CC2)CCCC1 do in these assays?
APJ antagonist: 41*; CXCR6 block: 2; APJ ag: 0; EBI2 antag: 0; CCR6 antagonist: -10; APJ antag confirm: 32

How did O=C(COc1ccccc1)NS(=O)(=O)c1ccccc1 do in these assays?
APJ antagonist: 28; CXCR6 block: -3; APJ ag: 1; EBI2 antag: -5; CCR6 antagonist: 1

How did COc1ccc(C)c(-n2c(=O)n(Cc3ccccc3)c(=O)c3[nH]cnc32)c1 do in these assays?
APJ antagonist: 69*; CXCR6 block: 69*; APJ ag: -19; EBI2 antag: 37; CCR6 antagonist: 81*; APJ antag confirm: 117*; CXCR6 antag conf: 70*

Results for COc1cc2ccc(C=O)cc2cc1OC ?
CXCR6 block: 1; EBI2 antag: -6

How did Cc1ccc(-n2c(SCCN)nnc2-c2cccc(C)c2)cc1 do in these assays?
APJ antagonist: 42*; CXCR6 block: 44*; APJ ag: -8; EBI2 antag: 18; CCR6 antagonist: 60*; APJ antag confirm: 70*; CXCR6 antag conf: 49*

What do the screens show for `O=[N+]([O-])c1ccc(CN2CCN(c3ccc([N+](=O)[O-])cc3)CC2)cc1`?
APJ antagonist: 7; CXCR6 block: 0; APJ ag: 0; EBI2 antag: 9; CCR6 antagonist: 22

What do the screens show for `O=S(=O)(c1ccccc1)N(CC(F)(F)F)c1ccc(C(O)(C(F)(F)F)C(F)(F)F)cc1`?
CXCR6 block: -12; EBI2 antag: 11

Results for CCOc1ccc(-c2csc(/C(C#N)=C\c3ccc(O)c([N+](=O)[O-])c3)n2)cc1 ?
APJ antagonist: 50*; CXCR6 block: 39*; APJ ag: -5; EBI2 antag: 1; CCR6 antagonist: 55*; APJ antag confirm: 61*; CXCR6 antag conf: 39

What do the screens show for `C[C@@H]1CN([C@@H](C)CO)C(=O)CCCn2nncc2CO[C@@H]1CN(C)C(=O)Nc1ccnc(N2CCOCC2)c1`?
CXCR6 block: 0; EBI2 antag: 1

What do the screens show for `CCCSc1cc(NCCOC(=O)CCC)c([N+](=O)[O-])c2nonc12`?
APJ antagonist: 42*; CXCR6 block: 62*; APJ ag: -4; EBI2 antag: -5; CCR6 antagonist: 84*; APJ antag confirm: 75*; CXCR6 antag conf: 72*

Results for N#Cc1c([N+](=O)[O-])cc([N+](=O)[O-])cc1S(=O)(=O)Cc1ccccc1 ?
APJ antagonist: 64*; CXCR6 block: 95*; APJ ag: -1; EBI2 antag: 6; CCR6 antagonist: 106*; APJ antag confirm: 61*; CXCR6 antag conf: 87*

What do the screens show for `CCOC(=O)C1=C(C)NC2=C(C(=O)CC(c3cccs3)C2)C1c1cccs1` (stereo unspecified)?
APJ antagonist: 41*; CXCR6 block: 42*; APJ ag: -11; EBI2 antag: 31; CCR6 antagonist: 54*; APJ antag confirm: 73*; CXCR6 antag conf: 45*

Results for COc1cc(/C=C/c2ccc3cccc(OC)c3n2)c(OC(C)=O)c([N+](=O)[O-])c1 ?
APJ antagonist: 45*; CXCR6 block: 41*; APJ ag: -8; EBI2 antag: 29; CCR6 antagonist: 53*; APJ antag confirm: 75*; CXCR6 antag conf: 44*

What do the screens show for `FC(F)(F)c1cnc(NNC(=S)Nc2ccc(Cl)cc2)c(Cl)c1`?
APJ antagonist: 64*; CXCR6 block: 72*; APJ ag: -10; EBI2 antag: 32; CCR6 antagonist: 94*; APJ antag confirm: 117*; CXCR6 antag conf: 84*

How did NNc1nc(-c2ccccc2)cc(-c2ccccc2O)n1 do in these assays?
APJ antagonist: 57*; CXCR6 block: 79*; APJ ag: -14; EBI2 antag: 42; CCR6 antagonist: 85*; APJ antag confirm: 143*; CXCR6 antag conf: 84*

How did Cc1onc(-c2ccccc2)c1C(=O)OCC(=O)Nc1ccccc1Cl do in these assays?
CXCR6 block: 2; EBI2 antag: 8

What do the screens show for `O=S(=O)(NC1CCCCC1N1CCC(O)CC1)c1ccccc1` (stereo unspecified)?
APJ antagonist: 7; CXCR6 block: -6; APJ ag: -3; EBI2 antag: -6; CCR6 antagonist: 2

Results for COc1cccc(NC(=O)COC(=O)C2=NN(c3ccccc3)C(=O)CC2)c1 ?
APJ antagonist: 12; CXCR6 block: -1; APJ ag: -2; EBI2 antag: -4; CCR6 antagonist: 1

How did CC(C)(C)c1ccc(C(=O)NCc2ccccc2)cc1 do in these assays?
APJ antagonist: 4; CXCR6 block: -12; APJ ag: 8; EBI2 antag: 34; CCR6 antagonist: 7

How did CCOC(=O)C1=C(c2ccccc2)Nc2ncnn2C1c1ccc(C(=O)O)cc1 (stereo unspecified) do in these assays?
APJ antagonist: 9; CXCR6 block: -8; APJ ag: 5; EBI2 antag: 4; CCR6 antagonist: 4

What do the screens show for `COc1cc(C2C(C#N)=C(N)Oc3n[nH]c(-c4cccnc4)c32)cc(Br)c1O` (stereo unspecified)?
APJ antagonist: 56*; CXCR6 block: 46*; APJ ag: -8; EBI2 antag: 11; CCR6 antagonist: 65*; APJ antag confirm: 75*; CXCR6 antag conf: 52*

Results for CCOc1ncccc1C(=O)Nc1cc(S(=O)(=O)N2CCCCC2)ccc1C ?
APJ antagonist: 5; CXCR6 block: 0; APJ ag: 0; EBI2 antag: -1; CCR6 antagonist: 6

What do the screens show for `COc1cc(OC)cc(-c2c(Sc3ccccc3)c3cc(-c4ccc(OC)c(F)c4)ccc3n2C)c1`?
CXCR6 block: -4; EBI2 antag: 7

Results for O=C(c1ccc(F)cc1F)N1CCN(c2ncccn2)CC1 ?
APJ antagonist: -1; CXCR6 block: 8; APJ ag: -4; EBI2 antag: -5; CCR6 antagonist: 25

High-throughput results (PubChem)
